In PMC3064798 (Nucleic Acids Research, 2011):
Values joined by “and” are separate entries in the source; they are usually repeats but may differ in a detail not shown here. Equal entries are not always repeated.

Columns and labels:
Vent(exo^−) polymerase [1] = target: T1, Vent(exo^−) polymerase (Thermococcus litoralis, UniProt P30317, D141A/DEL1082-1471/DEL495-1032/E143A); conditions: cited from earlier work
T1 sequence (P30317 with tags, fused parts or gaps D141A/E143A/DEL495-1032/DEL1082-1471): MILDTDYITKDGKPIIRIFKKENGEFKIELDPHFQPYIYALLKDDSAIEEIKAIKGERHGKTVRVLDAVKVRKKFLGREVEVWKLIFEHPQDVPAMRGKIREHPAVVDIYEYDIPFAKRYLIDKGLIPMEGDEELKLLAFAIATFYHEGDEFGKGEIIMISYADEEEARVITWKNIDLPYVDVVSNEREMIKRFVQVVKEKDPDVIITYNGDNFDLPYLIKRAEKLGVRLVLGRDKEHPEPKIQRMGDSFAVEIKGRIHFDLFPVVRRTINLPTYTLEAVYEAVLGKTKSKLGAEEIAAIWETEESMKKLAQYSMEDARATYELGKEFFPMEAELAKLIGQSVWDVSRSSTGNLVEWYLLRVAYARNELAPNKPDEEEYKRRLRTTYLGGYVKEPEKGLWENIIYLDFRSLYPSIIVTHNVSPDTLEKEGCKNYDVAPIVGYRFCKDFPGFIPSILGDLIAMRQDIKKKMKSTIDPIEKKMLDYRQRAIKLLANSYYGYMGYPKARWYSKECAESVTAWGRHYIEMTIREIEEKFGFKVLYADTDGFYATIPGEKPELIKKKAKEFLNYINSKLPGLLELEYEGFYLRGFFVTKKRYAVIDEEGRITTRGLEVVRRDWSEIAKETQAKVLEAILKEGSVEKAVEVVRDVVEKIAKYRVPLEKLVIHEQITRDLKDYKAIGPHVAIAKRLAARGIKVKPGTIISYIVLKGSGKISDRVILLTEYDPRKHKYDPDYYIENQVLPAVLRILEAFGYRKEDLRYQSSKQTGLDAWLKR

Vent(exo^−) polymerase [2] = target: T1, Vent(exo^−) polymerase; assay: Nucleotide selectivity; assay type: biochemical; conditions: each mismatch combination
Summary of the method: (§1)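 Base discrimination was measured by PEP assay. OligoTemplate-4 was replaced with 40 nM oligoTemplate-2 or oligoTemplate-5 to give mismatched template bases. For the T—G mismatch, 5 nM BODIPY-FL primer-3 was hybridised to 40 nM oligoTemplate-8. The selectivity ratio is the mismatched IC50 divided by the matched IC50.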

Vent(exo^−) polymerase [3] = target: T1, Vent(exo^−) polymerase; assay: PCR of TCF1 exons 2 and 10 with TTP or HOMedUTP; assay type: biochemical; conditions: 200 μM each dNTP
Summary of the method: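 Human genomic DNA (~50 ng) was amplified with 0.4 µM primer pairs and one unit of Vent(exo−). Buffer was 1× ThermoPol (20 mM Tris–HCl pH 8.8, 2 mM MgSO4, etc.) with 1 M betaine. dATP, dCTP and dGTP were at 200 μM each, with TTP or HOMedUTP. Cycling: 95°C 4 min; 35× (95°C 30 s, 59°C 30 s, 72°C 90 s); 72°C 7 min. Expected products: 602 bp (exon 2) and 670 bp (exon 10).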

Therminator polymerase [4] = target: T2, Therminator polymerase (Thermococcus sp., UniProt Q56366, A485L/D141A/E143A); assay: Nucleotide selectivity; assay type: biochemical
T2 sequence (Q56366 1-775 D141A/E143A/A485L): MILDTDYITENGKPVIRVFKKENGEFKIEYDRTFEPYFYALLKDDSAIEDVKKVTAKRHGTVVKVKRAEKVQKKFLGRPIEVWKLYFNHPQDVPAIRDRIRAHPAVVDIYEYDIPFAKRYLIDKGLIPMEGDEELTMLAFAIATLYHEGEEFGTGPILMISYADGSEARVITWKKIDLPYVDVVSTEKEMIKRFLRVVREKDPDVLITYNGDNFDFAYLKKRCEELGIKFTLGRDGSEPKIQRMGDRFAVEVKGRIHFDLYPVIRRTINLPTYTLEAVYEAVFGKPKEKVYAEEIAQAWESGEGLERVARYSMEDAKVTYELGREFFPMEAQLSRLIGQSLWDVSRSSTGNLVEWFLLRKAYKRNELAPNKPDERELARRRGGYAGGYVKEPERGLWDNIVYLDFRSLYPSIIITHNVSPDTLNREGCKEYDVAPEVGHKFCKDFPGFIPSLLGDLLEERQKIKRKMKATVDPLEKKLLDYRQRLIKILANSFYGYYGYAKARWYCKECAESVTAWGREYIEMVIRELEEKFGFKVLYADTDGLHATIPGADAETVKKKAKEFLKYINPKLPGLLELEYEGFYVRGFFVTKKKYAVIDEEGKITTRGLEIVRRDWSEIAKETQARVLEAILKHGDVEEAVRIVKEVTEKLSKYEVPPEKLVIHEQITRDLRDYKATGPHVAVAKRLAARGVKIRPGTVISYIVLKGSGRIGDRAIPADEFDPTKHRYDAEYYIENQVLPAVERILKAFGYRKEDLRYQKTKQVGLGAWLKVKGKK
Summary of the method: as §1

[5] = Photochemical cleavage studies; assay type: physicochemical; conditions: 50 mM NaN3; 365 nm UV; incorporated in primer-1/oligoTemplate-4
Summary of the method: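 Analogs (100 nM final) were incorporated as in PEP on BODIPY-FL primer-1/oligoTemplate-4 (10 nM/80 nM). Reactions were quenched in FBD solution (20% formamide, 10 mM Na2EDTA pH 8.0, Blue Dextran) or 50 mM sodium azide. Samples were irradiated at 365 nm for various times, then iced, mixed with formamide stop solution and run on an AB 377 sequencer. DT50 is the time for 50% cleavage, from triplicates ± 1 SD.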

Therminator polymerase [6] = target: T2, Therminator polymerase; assay: Weighted-sum assay for termination; assay type: biochemical; conditions: nucleotide at 3 μM (∼1000× IC50), oligoTemplate-7
Vent(exo^−) polymerase [7] = target: T1, Vent(exo^−) polymerase; assay: Weighted-sum assay for termination; assay type: biochemical; conditions: nucleotide at 3 μM (∼1000× IC50), oligoTemplate-7
Therminator polymerase [8] = target: T2, Therminator polymerase; assay: Ten cycle CRT sequencing; assay type: biochemical; conditions: 3 μM; UV cleavage in 50 mM sodium azide
Summary of the method: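 Biotinylated oligoTemplate-7 was bound to streptavidin M-270 beads with BODIPY-FL primer-2S, then preloaded with 0.5 U Therminator in 1× ThermoPol on ice for 5 min. Each cycle: incorporation at 65°C for 5 min, W10 washes, then 365 nm UV (~0.7 W/cm2, 4× 1 min) in 50 mM azide and ThermoPol washes. After ten cycles, products were run on a 10% polyacrylamide gel (377). Band quantification gave cycle efficiency (incorporation × cleavage) and dephasing (%n–2, %n–1, %n+1).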

TaqFS polymerase = TaqFS polymerase (Thermus aquaticus, UniProt P19821, F667Y/G46D); assay: PEP; assay type: biochemical; conditions: TaqFS; Not Active = no visible +1 band in 377 gel image at 100 μM
Sequence of TaqFS polymerase (P19821 whole entry G46D/F667Y): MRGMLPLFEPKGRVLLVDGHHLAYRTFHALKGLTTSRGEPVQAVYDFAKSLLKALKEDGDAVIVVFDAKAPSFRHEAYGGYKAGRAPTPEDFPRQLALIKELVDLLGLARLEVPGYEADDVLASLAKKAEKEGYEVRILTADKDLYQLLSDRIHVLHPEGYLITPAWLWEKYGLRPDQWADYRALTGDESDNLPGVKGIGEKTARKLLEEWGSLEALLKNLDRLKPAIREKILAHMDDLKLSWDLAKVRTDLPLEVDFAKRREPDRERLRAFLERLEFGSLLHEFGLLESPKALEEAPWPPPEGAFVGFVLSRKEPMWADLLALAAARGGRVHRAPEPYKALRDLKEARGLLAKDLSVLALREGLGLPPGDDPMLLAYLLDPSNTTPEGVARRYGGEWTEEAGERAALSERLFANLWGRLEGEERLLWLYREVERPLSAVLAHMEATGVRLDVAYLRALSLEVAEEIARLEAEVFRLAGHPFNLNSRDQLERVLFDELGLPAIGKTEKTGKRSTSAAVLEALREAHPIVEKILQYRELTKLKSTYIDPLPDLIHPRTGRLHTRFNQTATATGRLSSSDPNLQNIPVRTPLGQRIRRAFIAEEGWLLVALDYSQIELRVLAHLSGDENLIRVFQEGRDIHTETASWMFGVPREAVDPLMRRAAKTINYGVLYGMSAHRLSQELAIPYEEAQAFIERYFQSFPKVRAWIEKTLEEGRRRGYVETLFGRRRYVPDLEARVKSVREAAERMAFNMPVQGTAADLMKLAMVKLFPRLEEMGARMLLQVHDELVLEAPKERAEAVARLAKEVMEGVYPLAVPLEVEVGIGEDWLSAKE
Summary of the method: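 Polymerase end-point assay for single-base incorporation. 5 nM BODIPY-FL-labelled primer-1 was hybridised to 40 nM oligoTemplate-4, with the interrogation base complementary to dU. Absence of a +1 band on the 377 gel image at 100 μM counts as not active. IC50 was averaged from triplicates ± 1 SD. Incorporation bias is the analog IC50 divided by the natural-nucleotide (HOMedUTP) IC50.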

Compound | Selectivity ratios / mismatch discrimination (in words) (Therminator polymerase [4]) | DT50 values (time at which 50% of 2-nitrobenzyl groups were photochemically cleaved) [5] | Weighted-sum value (Therminator polymerase [6]) | Weighted-sum value (Vent(exo^−) polymerase [7]) | also measured
C=CCO[C@H]1C[C@H](n2cnc3c(N)ncnc32)O[C@@H]1COP(=O)(O)OP(=O)(O)OP(=O)(O)O [3′-O-allyl-dATP] | – | – | – | – | Incorporation by polymerase (in words) (Vent(exo^−) polymerase [1]): not efficiently incorporated
O=c1[nH]c(=O)n([C@H]2C[C@H](O)[C@@H](COP(=O)(O)OP(=O)(O)OP(=O)(O)O)O2)cc1CO [HOMedUTP, 5-hydroxymethyl-2′-deoxyuridine triphosphate] | – | – | – | – | Selectivity ratio (mismatched IC50/matched IC50) (Vent(exo^−) polymerase [2]): greater than three orders of magnitude; PCR product yield and size, HOMedUTP in place of TTP (Vent(exo^−) polymerase [3]): Comparable yields and product size
Cc1cn([C@H]2C[C@H](O)[C@@H](COP(=O)(O)OP(=O)(O)OP(=O)(O)O)O2)c(=O)n(Cc2ccccc2[N+](=O)[O-])c1=O [T.I, N^3-(2-Nitrobenzyl)-thymidine-5’-triphosphate] | indiscriminately against all mismatched template bases | – | – | – | –
CC(C)[C@H](OCc1cn([C@H]2C[C@H](O)[C@@H](COP(=O)(O)OP(=O)(O)OP(=O)(O)O)O2)c(=O)[nH]c1=O)c1ccccc1[N+](=O)[O-] [dU.IV, 5-[(S)-1-(2-Nitrophenyl)-2-methyl-propyloxy]methyl-2'-deoxyuridine-5’-triphosphate] | almost three orders of magnitude | 1.8 s and 1.8 ± 0.1 s | 1.9 and 1.9 ± 0.2 | 1.7 and 1.7 ± 0.1 | –
CC(C)(C)[C@H](OCc1cn([C@H]2C[C@H](O)[C@@H](COP(=O)(O)OP(=O)(O)OP(=O)(O)O)O2)c(=O)[nH]c1=O)c1ccccc1[N+](=O)[O-] [dU.V, 5-[(S)-1-(2-nitrophenyl)-2,2-dimethyl-propyloxy]methyl-2'-deoxyuridine-5’-triphosphate] | almost three orders of magnitude | 1.3 s and 1.3 ± 0.1 s | 1.0 and 1.0 ± 0.0 | 1.0 and 1.0 ± 0.0 | Overall signal of reaction products over the 10 CRT cycles (Therminator polymerase [8]): remained relatively constant; IC50 values (activity in words) (TaqFS polymerase): not incorporated
